Compounds with a hit are over-represented: about 0.98% of the library has one in this group of screens.
ERAP1 HTS inh: blocks human ERAP1 aminopeptidase activity | recombinant ERAP1, Leu-AMC fluorescence, 60 min | inhibition, % at 10.7 µM | 340,000 compounds, 0.15% hits | AID 652197;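 active = mean replicate inhibition of at least 30%, or all replicates individually reaching that 30% level; inactive = mean below 30% and not every replicate reaching it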;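 also: 0% = neutral control wells and 100% = L-leucinethiol positive control wells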
PGC1a acetyl inh: modulators of PGC1a acetylation | U2OS PGC1a acetylation, AlphaScreen anti-acetyl-lysine; with virally co-expressed GCN5 acetyltransferase | inhibition, % at 15.6 µM | 350,000 compounds, 0.17% hits;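 active = every replicate shows inhibition of at least 40%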;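 also: 0% = neutral control wells and 100% = positive control wells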
C2C12 statin: protects C2C12 myotubes from simvastatin toxicity | ATP luminescence, 48 h; scaled: DMSO 0, geranylgeraniol control 100 | rescue of ATP level, % at 7.49 µM | 330,000 compounds, 0.78% hits | AID 602340;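 active = mean ATP rescue above about 67%, or every replicate alone reaching that limit, limit read from the data, passing the limit was not always enough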;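 also: myotubes were challenged with 10 µM simvastatin during compound exposure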
Rtt109 Vps75: blocks Candida albicans Rtt109/Vps75 acetyltransferase activity; purified Rtt109/Vps75, ThioGlo CoA-SH fluorescence, 4 h; inhibition, % at 34.9 µM; 330,000 compounds, 0.16% hits;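 active = inhibition of at least 50% in every replicate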
Target sequence (Q5AAJ8 whole entry, looked up): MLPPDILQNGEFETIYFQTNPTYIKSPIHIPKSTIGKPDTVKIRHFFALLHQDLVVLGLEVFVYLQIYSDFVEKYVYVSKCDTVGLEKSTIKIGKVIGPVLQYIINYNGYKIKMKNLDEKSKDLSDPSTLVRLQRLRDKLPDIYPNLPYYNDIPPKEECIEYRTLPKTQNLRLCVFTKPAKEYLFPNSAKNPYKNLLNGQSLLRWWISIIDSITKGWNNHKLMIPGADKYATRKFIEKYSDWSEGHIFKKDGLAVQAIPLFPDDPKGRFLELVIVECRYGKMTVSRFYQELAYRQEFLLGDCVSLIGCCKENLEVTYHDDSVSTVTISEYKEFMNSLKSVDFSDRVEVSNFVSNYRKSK
S100A4 inh HTS: S100A4-myosin IIA interaction inhibition. P26447. AID 652163. S100A4/TAMRA-MyoIIA peptide fluorescence polarization. 360,000 compounds, 0.14% hits. inhibition, % at 10.7 µM;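 active = mean inhibition of at least 70% across replicates, with every replicate also reaching that level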
Target sequence (P26447 whole entry, looked up): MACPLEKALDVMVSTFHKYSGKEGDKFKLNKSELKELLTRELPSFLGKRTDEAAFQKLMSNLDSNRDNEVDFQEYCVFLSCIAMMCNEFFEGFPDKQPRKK
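Material: S100A4 monomer (human). Medium: Calcium-containing HEPES buffer, pH 7.2. Probe or stimulus: labelled myosin peptide probe, 5 nM. Compound dosing: one concentration per compound. Timing: polarization read 5 min after assay mix addition, stable 5–60 min. Benchmarks: DMSO as neutral control, TFP as positive control.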
Numbers without * were called inactive.

Results for Cc1ccc(-c2n[nH]c(=S)n2/N=C/c2cccn2C)cc1 ?
PGC1a acetyl inh: 50*; Rtt109 Vps75: 16

Results for C[C@H]1CN([C@@H](C)CO)C(=O)c2cccc(NC(=O)c3cnccn3)c2O[C@@H]1CN(C)Cc1ccc(-c2ccccc2)cc1 ?
ERAP1 HTS inh: 3; PGC1a acetyl inh: 0; C2C12 statin: 6; S100A4 inh HTS: 8

What do the screens show for `C[C@H]1CN([C@@H](C)CO)C(=O)c2cc(NC(=O)Nc3ccc(F)cc3)ccc2O[C@H]1CN(C)Cc1ccc(Cl)c(Cl)c1`?
ERAP1 HTS inh: -1; PGC1a acetyl inh: 8; C2C12 statin: -22; S100A4 inh HTS: 0

How did O=C(Nc1cccc(F)c1)N1CCCCN2[C@H](CO)[C@H](c3ccc(C#CC4CC4)cc3)[C@H]2C1 do in these assays?
ERAP1 HTS inh: 1; PGC1a acetyl inh: -33; S100A4 inh HTS: 10

What do the screens show for `CS(=O)(=O)N(CC(=O)NCc1ccco1)c1ccc(OCc2ccccc2)cc1`?
ERAP1 HTS inh: -1; PGC1a acetyl inh: -11; C2C12 statin: 123*; Rtt109 Vps75: -3; S100A4 inh HTS: -2

How did Cc1nn(C)cc1CNC(=O)Nc1ccc(Br)cc1Cl do in these assays?
PGC1a acetyl inh: -4; C2C12 statin: 4; Rtt109 Vps75: 1

How did C=CCSc1nnc(-c2cc3c(s2)-c2ccccc2CC3)o1 do in these assays?
PGC1a acetyl inh: -5; C2C12 statin: 146*; Rtt109 Vps75: -13

How did Cc1ccc(Cn2c(C)c3cnn(CC(=O)NC4CCCC4)c(=O)c3c2C)cc1 do in these assays?
ERAP1 HTS inh: 3; PGC1a acetyl inh: -5; C2C12 statin: 8; Rtt109 Vps75: 5; S100A4 inh HTS: 9

How did Cc1cc(C)nc(SCC(=O)NC2=NN=C(c3ccc(Br)cc3)CS2)n1 do in these assays?
PGC1a acetyl inh: 7; C2C12 statin: 145*; Rtt109 Vps75: -3

Results for CC(CCc1ccccc1)NC(=O)CN1CCN(Cc2ccc(Cl)cc2)C1=O (stereo not drawn) ?
PGC1a acetyl inh: 7; C2C12 statin: 67*; Rtt109 Vps75: -5; S100A4 inh HTS: -7

How did O=C(COC(=O)c1ccccc1NC(=O)c1ccco1)Nc1ncc(Cl)cc1Cl do in these assays?
PGC1a acetyl inh: -3; C2C12 statin: 94*; Rtt109 Vps75: 1

Results for C[C@@H]1CCCCO[C@H](CN(C)C(=O)Nc2ccc(F)cc2)[C@H](C)CN([C@@H](C)CO)C(=O)c2cc(NC(=O)Nc3cccc4ccccc34)ccc2O1 ?
ERAP1 HTS inh: 0; PGC1a acetyl inh: -8; C2C12 statin: 21; S100A4 inh HTS: 16

How did O=C(Nn1c(C2CCC2)nc2ccccc2c1=O)C1CCC1 do in these assays?
PGC1a acetyl inh: -63; C2C12 statin: 85*; Rtt109 Vps75: -27

How did C[C@H](CO)N1C[C@H](C)[C@H](CN(C)S(C)(=O)=O)Oc2ccc(NC(=O)CCCN(C)C)cc2CC1=O do in these assays?
ERAP1 HTS inh: 2; PGC1a acetyl inh: 0; S100A4 inh HTS: 5

How did C[C@@H]1CN([C@H](C)CO)C(=O)c2cccc(NC(=O)Nc3ccc4c(c3)OCO4)c2O[C@H]1CN(C)S(C)(=O)=O do in these assays?
ERAP1 HTS inh: 0; PGC1a acetyl inh: 2; S100A4 inh HTS: 1

Results for CN1c2ccc(Br)cc2[C@H]2[C@H](CCN2S(=O)(=O)c2cccc(F)c2)[C@@H]1CO ?
ERAP1 HTS inh: 1; PGC1a acetyl inh: -28; C2C12 statin: 32; S100A4 inh HTS: -1

How did N#C[C@H]1[C@@H](c2ccc(C3=CCCCC3)cc2)[C@@H](CO)N1S(=O)(=O)c1ccccc1 do in these assays?
ERAP1 HTS inh: -1; PGC1a acetyl inh: 15; C2C12 statin: -56; S100A4 inh HTS: -3

What do the screens show for `COc1ccc(OCC(=O)N2CCN(S(=O)(=O)c3ccc(Cl)s3)CC2)cc1`?
ERAP1 HTS inh: 0; PGC1a acetyl inh: -5; C2C12 statin: 1; Rtt109 Vps75: -11; S100A4 inh HTS: 144*

How did CC(C)NC(=O)N(C)C[C@@H]1Oc2ccc(NC(=O)Nc3ccc4c(c3)OCO4)cc2C(=O)N([C@H](C)CO)C[C@H]1C do in these assays?
ERAP1 HTS inh: 1; PGC1a acetyl inh: 2; C2C12 statin: -10; S100A4 inh HTS: 2

What do the screens show for `O=C(C[C@@H]1CC[C@@H]2[C@H](COC[C@H](O)CN2S(=O)(=O)c2cccc(Cl)c2)O1)N1CCCCC1`?
PGC1a acetyl inh: -2; C2C12 statin: 13

Screening results (PubChem BioAssay)
